We go through 18 molecules from ChEMBL document CHEMBL1155918, “Oxadiazole-carbonylaminothioureas as SIRT1 and SIRT2 inhibitors” (J Med Chem, 2008).

Test [1] deals with T1, NAD-dependent protein deacetylase sirtuin-1 (Homo sapiens) (UniProt Q96EB6).
T1 sequence (whole entry): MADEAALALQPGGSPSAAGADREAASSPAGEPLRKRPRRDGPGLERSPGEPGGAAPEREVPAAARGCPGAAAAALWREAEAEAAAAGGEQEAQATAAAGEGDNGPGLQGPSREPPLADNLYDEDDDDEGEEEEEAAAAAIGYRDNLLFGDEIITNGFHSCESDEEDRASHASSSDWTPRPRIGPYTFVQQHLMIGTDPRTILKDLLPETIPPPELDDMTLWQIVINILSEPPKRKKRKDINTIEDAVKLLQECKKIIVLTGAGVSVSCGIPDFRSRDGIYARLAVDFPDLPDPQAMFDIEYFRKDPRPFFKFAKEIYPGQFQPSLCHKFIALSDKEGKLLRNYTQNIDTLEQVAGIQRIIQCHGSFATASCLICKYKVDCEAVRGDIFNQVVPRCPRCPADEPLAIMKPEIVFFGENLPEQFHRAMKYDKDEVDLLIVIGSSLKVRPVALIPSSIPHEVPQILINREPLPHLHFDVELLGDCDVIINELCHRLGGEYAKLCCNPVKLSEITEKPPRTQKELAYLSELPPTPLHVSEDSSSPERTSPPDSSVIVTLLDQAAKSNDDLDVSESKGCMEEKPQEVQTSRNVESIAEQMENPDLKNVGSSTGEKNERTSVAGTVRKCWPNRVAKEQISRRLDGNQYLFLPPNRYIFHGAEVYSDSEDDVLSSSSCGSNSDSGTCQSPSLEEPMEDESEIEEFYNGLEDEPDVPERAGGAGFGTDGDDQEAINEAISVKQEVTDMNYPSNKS
As to the kind of experiment: Inhibition of human SIRT1 at 200 uM. The essentials:
(§1)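 Single-concentration screen at 200 µM compound in the NAD⁺-based assay, with radiolabeled nicotinamide release read by thin layer chromatography. Result is % inhibition ± standard deviation (n = 2-3).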

The target in test [2] is T2, NAD-dependent protein deacetylase sirtuin-2 (Homo sapiens) (UniProt Q8IXJ6).
T2 sequence (whole entry): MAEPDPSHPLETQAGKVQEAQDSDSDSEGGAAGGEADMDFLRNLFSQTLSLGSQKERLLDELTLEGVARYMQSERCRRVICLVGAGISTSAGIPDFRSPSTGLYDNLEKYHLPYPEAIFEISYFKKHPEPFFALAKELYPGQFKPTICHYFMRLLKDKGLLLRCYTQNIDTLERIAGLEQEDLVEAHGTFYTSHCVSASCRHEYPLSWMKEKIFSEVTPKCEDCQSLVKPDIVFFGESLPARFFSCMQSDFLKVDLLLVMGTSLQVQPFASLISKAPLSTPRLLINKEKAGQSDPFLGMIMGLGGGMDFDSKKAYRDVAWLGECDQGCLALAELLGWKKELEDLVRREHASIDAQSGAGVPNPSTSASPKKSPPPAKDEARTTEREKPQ
As to the kind of experiment: Inhibition of human SIRT2 at 200 uM. Put shortly:
as §1

Test [3] concerns the target T3, NAD-dependent protein deacetylase sirtuin-1 (Homo sapiens, UniProt Q96EB6).
T3 sequence (Q96EB6 whole entry): T1 sequence (whole entry)
Nature of the test: Inhibition of human SIRT1 assessed as nicotinamide releasing by microplate filtration assay.

Test [4] deals with T4, NAD-dependent protein deacetylase sirtuin-2 (Homo sapiens, UniProt Q8IXJ6).
T4 sequence (Q8IXJ6 whole entry): T2 sequence (whole entry)
As to the kind of experiment: Inhibition of human SIRT2 assessed as nicotinamide releasing by microplate filtration assay.

What is called inhibition is the change of the read-out against control, counted positive when it falls. As a reminder, the IC50 is the concentration that inhibits the measured activity by half.

Each structure is given as a SMILES string.

As to `O=C(NNC(=S)Nc1ccc(F)cc1)c1nc(-c2cccc3ccccc23)no1`, the inhibition in test [1] came out at 10%; in test [2], 35%.

For `CCCCNC(=O)NNC(=O)c1nc(-c2ccc(C(C)(C)C)cc2)no1`, the inhibition was 22% in test [1] and 7% in test [2].

For `CC(C)(C)c1ccc(-c2noc(C(=O)NNC(=O)Nc3cccc([N+](=O)[O-])c3)n2)cc1`, the inhibition in test [1] was found to be 18%; in test [2], 39%.

With `CC(C)(C)c1ccc(-c2noc(C(=O)NNC(=S)Nc3ccc(C(F)(F)F)cc3)n2)cc1`, the inhibition in test [1] was determined as 70%; in test [2], 89%. Also, the IC50 in test [3] was 325 µM; in test [4], 109 µM.

Take `O=C(NNC(=O)c1nc(-c2cccc3ccccc23)no1)Nc1cccc(C(F)(F)F)c1`: the inhibition in test [1] was 12%; in test [2], 51%. Further, in test [4], the IC50 is 257 µM.

For the molecule `CC(C)(C)c1ccc(-c2noc(C(=O)NNC(=O)Nc3ccccc3)n2)cc1`, the inhibition in test [1] came to 14%; in test [2], 38%.

Regarding `O=C(NNC(=S)Nc1ccc(C(F)(F)F)cc1)c1nc(-c2cccc3ccccc23)no1`, the inhibition was 54% in test [1] and 71% in test [2]. The IC50 amounted to 318 µM in test [3] and 74 µM in test [4].

As for `CC(C)(C)c1ccc(-c2noc(C(=O)NNC(=S)Nc3cccc(C(F)(F)F)c3)n2)cc1`, the results for the inhibition in test [1] and in test [2] were 59% and 87%, respectively. Moreover, the IC50 in test [3] was determined as 192 µM; in test [4] it was 57 µM.

On to `O=C(NNC(=S)Nc1ccc(C(F)(F)F)cc1)c1nc(-c2cccnc2)no1`, for which the inhibition in test [1] was 4%; in test [2] it was -4%.

Take `O=C(NNC(=S)Nc1cccc(C(F)(F)F)c1)c1nc(-c2cccc3ccccc23)no1`: the inhibition in test [1] came out at 57%; in test [2], 56%. Moreover, the IC50 in test [3] stood at 13 µM; in test [4], 113 µM.

In the case of `O=C(CNC(=O)c1nc(-c2ccccc2)no1)Nc1ccccc1`, the inhibition is 28% in test [1] and 17% in test [2].

Take `CC(C)(C)c1ccc(-c2noc(C(=O)NCC(=O)Nc3cccc(C(F)(F)F)c3)n2)cc1`: the inhibition in test [1] is 20%; in test [2] it was 18%.

`CC(C)(C)c1ccc(-c2noc(CCCC(=O)Nc3cccc(C(F)(F)F)c3)n2)cc1`: the inhibition in test [1] was 17%; in test [2] it was 0%.

`O=C(NNC(=S)Nc1ccc(C(F)(F)F)cc1)c1nc(-c2ccccc2)no1`: the inhibition in test [1] is 29%; in test [2] it was 8%.

Take `CC(C)(C)OC(=O)Nc1cccc(-c2noc(C(=O)NNC(=S)Nc3ccc(C(F)(F)F)cc3)n2)c1`: the inhibition in test [1] was determined as 69%; in test [2], 71%. Besides, the results for the IC50 in test [3] and in test [4] were 168 µM and 129 µM, respectively.

`O=C(NNC(=S)Nc1ccc(F)cc1)c1nc(-c2ccccc2)no1`: the inhibition in test [2] came to 22%.

In the case of `O=C(CCCc1nc(-c2ccccc2)no1)Nc1ccccc1`, the values for the inhibition in test [1] and in test [2] were 0% and 5%, respectively.

Take `CC(C)(C)c1ccc(-c2noc(C(=O)NNC(=S)Nc3ccccc3)n2)cc1`: the inhibition was -2% in test [1] and 29% in test [2].
